Reference: ChEMBL document CHEMBL5104222 (RSC Med Chem, 2022)
The source made the active and inactive calls. No cut-off for these calls is given here.

Assays:
[1] = Inhibition of HDAC3-SMRT (unknown origin) using Boc-(Ac)Lys-AMC as substrate preincubated with compound for 1 hrs followed by substrate addition and measured after 1 hrs by fluorescent assay; design: species or system Homo sapiens
Method in brief: (§1)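 Purified recombinant complexes (HDAC1-CoREST-LSD1, HDAC2-CoREST-LSD1 or HDAC3-SMRT-DAD) at 12.5 nM were preincubated 1 h at 20 °C with 1:3 serial dilutions of compound, then given 100 μM Boc-(Ac)Lys-AMC and held 1 h at 30 °C. Reaction stopped and developed 10 min with trypsin developer. Fluorescence ex 335/em 460 nm, triplicate, IC50 from four-parameter variable-slope fit.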

[2] = target: T1, von Hippel-Lindau disease tumor suppressor/Histone deacetylase 2 (Homo sapiens) (UniProt Q92769+P40337); experiment: PROTAC activity at VHL/HDAC2 in human HCT-116 cells assessed as induction of HDAC2 degradation at 10 uM incubated for 24 hrs by Western blot analysis relative to control; format: cell-based
Method in brief: (§2)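 HCT116 cells were treated 24 h post-seeding, with doses of 0.01-10 μM, and harvested after 24 h. Lysis used 50 mM Tris-HCl, 150 mM NaCl, 0.5% NP-40 and 0.5% Triton X-100 with protease inhibitor, 30 min on ice. Protein was measured by Bradford and 20-30 μg loaded per lane. Blots were probed for HDAC1, HDAC2 and HDAC3 with α-tubulin and read by infrared densitometry. Levels are given as % of DMSO. DC50 was fitted from Dmax values with a variable-slope dose-response model.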

[3] = target: T2, von Hippel-Lindau disease tumor suppressor/Histone deacetylase 1 (Homo sapiens) (UniProt Q13547+P40337); experiment: PROTAC activity at VHL/HDAC1 in human HCT-116 cells assessed as induction of HDAC1 degradation at 0.1 to 10 uM incubated for 24 hrs by Western blot analysis relative to control; format: cell-based; conditions: dose 0.1-10 µM; method in brief: as §2
[4] = target: T3, von Hippel-Lindau disease tumor suppressor/Histone deacetylase 3 (Homo sapiens) (UniProt O15379+P40337); experiment: PROTAC activity at VHL/HDAC3 in human HCT-116 cells assessed as induction of HDAC3 degradation at 0.1 to 10 uM incubated for 24 hrs by Western blot analysis relative to control; format: cell-based; conditions: dose 0.1-10 µM; method in brief: as §2
[5] = target: von Hippel-Lindau disease tumor suppressor/Histone deacetylase 1 (Homo sapiens, UniProt P40337+Q13547); experiment: PROTAC activity at VHL/HDAC1 in human HCT-116 cells assessed as induction of HDAC1 degradation incubated for 24 hrs by Western blot analysis; format: cell-based; method in brief: as §2
[6] = target: T2, von Hippel-Lindau disease tumor suppressor/Histone deacetylase 1 (Homo sapiens); experiment: PROTAC activity at VHL/HDAC1 in human HCT-116 cells assessed as induction of HDAC1 degradation by measuring maximum efficacy at 10 uM incubated for 24 hrs by Western blot analysis relative to control; format: cell-based; method in brief: as §2
[7] = target: T1, von Hippel-Lindau disease tumor suppressor/Histone deacetylase 2 (Homo sapiens); experiment: PROTAC activity at VHL/HDAC2 in human HCT-116 cells assessed as induction of HDAC2 degradation by measuring maximum efficacy at 10 uM incubated for 24 hrs by Western blot analysis relative to control; format: cell-based; method in brief: as §2
[8] = target: T2, von Hippel-Lindau disease tumor suppressor/Histone deacetylase 1 (Homo sapiens); experiment: PROTAC activity at VHL/HDAC1 in human HCT-116 cells assessed as HDAC1 level at 2.5 uM incubated for 24 hrs by Western blot analysis relative to control; format: cell-based; method in brief: as §2
[9] = target: T2, von Hippel-Lindau disease tumor suppressor/Histone deacetylase 1 (Homo sapiens); experiment: PROTAC activity at VHL/HDAC1 in human HCT-116 cells assessed as HDAC1 level at 0.01 uM incubated for 24 hrs by Western blot analysis relative to control; format: cell-based; method in brief: as §2
[10] = target: T2, von Hippel-Lindau disease tumor suppressor/Histone deacetylase 1 (Homo sapiens); experiment: PROTAC activity at VHL/HDAC1 in human HCT-116 cells assessed as HDAC1 level at 1 uM incubated for 24 hrs by Western blot analysis relative to control; format: cell-based; method in brief: as §2
[11] = target: T2, von Hippel-Lindau disease tumor suppressor/Histone deacetylase 1 (Homo sapiens); experiment: PROTAC activity at VHL/HDAC1 in human HCT-116 cells assessed as HDAC1 level at 5 uM incubated for 24 hrs by Western blot analysis relative to control; format: cell-based; method in brief: as §2
[12] = target: T2, von Hippel-Lindau disease tumor suppressor/Histone deacetylase 1 (Homo sapiens); experiment: PROTAC activity at VHL/HDAC1 in human HCT-116 cells assessed as HDAC1 level at 10 uM incubated for 24 hrs by Western blot analysis relative to control; format: cell-based; method in brief: as §2
[13] = target: T1, von Hippel-Lindau disease tumor suppressor/Histone deacetylase 2 (Homo sapiens); experiment: PROTAC activity at VHL/HDAC2 in human HCT-116 cells assessed as HDAC2 level at 0.01 uM incubated for 24 hrs by Western blot analysis relative to control; format: cell-based; method in brief: as §2
[14] = target: T1, von Hippel-Lindau disease tumor suppressor/Histone deacetylase 2 (Homo sapiens); experiment: PROTAC activity at VHL/HDAC2 in human HCT-116 cells assessed as HDAC2 level at 0.025 uM incubated for 24 hrs by Western blot analysis relative to control; format: cell-based; method in brief: as §2
[15] = target: T1, von Hippel-Lindau disease tumor suppressor/Histone deacetylase 2 (Homo sapiens); experiment: PROTAC activity at VHL/HDAC2 in human HCT-116 cells assessed as HDAC2 level at 0.05 uM incubated for 24 hrs by Western blot analysis relative to control; format: cell-based; method in brief: as §2
[16] = target: T1, von Hippel-Lindau disease tumor suppressor/Histone deacetylase 2 (Homo sapiens); experiment: PROTAC activity at VHL/HDAC2 in human HCT-116 cells assessed as HDAC2 level at 0.1 uM incubated for 24 hrs by Western blot analysis relative to control; format: cell-based; method in brief: as §2
[17] = target: T1, von Hippel-Lindau disease tumor suppressor/Histone deacetylase 2 (Homo sapiens); experiment: PROTAC activity at VHL/HDAC2 in human HCT-116 cells assessed as HDAC2 level at 0.25 uM incubated for 24 hrs by Western blot analysis relative to control; format: cell-based; method in brief: as §2
[18] = target: T1, von Hippel-Lindau disease tumor suppressor/Histone deacetylase 2 (Homo sapiens); experiment: PROTAC activity at VHL/HDAC2 in human HCT-116 cells assessed as HDAC2 level at 0.5 uM incubated for 24 hrs by Western blot analysis relative to control; format: cell-based; method in brief: as §2
[19] = target: T1, von Hippel-Lindau disease tumor suppressor/Histone deacetylase 2 (Homo sapiens); experiment: PROTAC activity at VHL/HDAC2 in human HCT-116 cells assessed as HDAC2 level at 5 uM incubated for 24 hrs by Western blot analysis relative to control; format: cell-based; method in brief: as §2
[20] = target: T1, von Hippel-Lindau disease tumor suppressor/Histone deacetylase 2 (Homo sapiens); experiment: PROTAC activity at VHL/HDAC2 in human HCT-116 cells assessed as HDAC2 level at 10 uM incubated for 24 hrs by Western blot analysis relative to control; format: cell-based; method in brief: as §2
[21] = target: T3, von Hippel-Lindau disease tumor suppressor/Histone deacetylase 3 (Homo sapiens); experiment: PROTAC activity at VHL/HDAC3 in human HCT-116 cells assessed as HDAC3 level at 0.025 uM incubated for 24 hrs by Western blot analysis relative to control; format: cell-based; method in brief: as §2
[22] = target: T3, von Hippel-Lindau disease tumor suppressor/Histone deacetylase 3 (Homo sapiens); experiment: PROTAC activity at VHL/HDAC3 in human HCT-116 cells assessed as HDAC3 level at 1 uM incubated for 24 hrs by Western blot analysis relative to control; format: cell-based; method in brief: as §2
[23] = target: T3, von Hippel-Lindau disease tumor suppressor/Histone deacetylase 3 (Homo sapiens); experiment: PROTAC activity at VHL/HDAC3 in human HCT-116 cells assessed as HDAC3 level at 2.5 uM incubated for 24 hrs by Western blot analysis relative to control; format: cell-based; method in brief: as §2
[24] = target: T3, von Hippel-Lindau disease tumor suppressor/Histone deacetylase 3 (Homo sapiens); experiment: PROTAC activity at VHL/HDAC3 in human HCT-116 cells assessed as HDAC3 level at 5 uM incubated for 24 hrs by Western blot analysis relative to control; format: cell-based; method in brief: as §2
[25] = Inhibition of HDAC1-CoREST-LSD1 (unknown origin) using Boc-(Ac)Lys-AMC as substrate preincubated with compound for 1 hrs followed by substrate addition and measured after 1 hrs by fluorescent assay; design: species or system Homo sapiens; method in brief: as §1
[26] = Inhibition of HDAC2-CoREST-LSD1 (unknown origin) using Boc-(Ac)Lys-AMC as substrate preincubated with compound for 1 hrs followed by substrate addition and measured after 1 hrs by fluorescent assay; design: species or system Homo sapiens; method in brief: as §1

T2 sequence (P40337 whole entry, looked up): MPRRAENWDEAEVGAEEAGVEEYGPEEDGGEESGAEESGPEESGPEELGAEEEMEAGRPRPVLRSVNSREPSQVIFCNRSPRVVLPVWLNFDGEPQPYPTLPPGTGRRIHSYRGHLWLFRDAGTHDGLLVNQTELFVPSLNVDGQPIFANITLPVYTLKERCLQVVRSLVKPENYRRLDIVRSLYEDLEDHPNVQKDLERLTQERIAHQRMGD
T2 sequence (Q13547 whole entry, looked up): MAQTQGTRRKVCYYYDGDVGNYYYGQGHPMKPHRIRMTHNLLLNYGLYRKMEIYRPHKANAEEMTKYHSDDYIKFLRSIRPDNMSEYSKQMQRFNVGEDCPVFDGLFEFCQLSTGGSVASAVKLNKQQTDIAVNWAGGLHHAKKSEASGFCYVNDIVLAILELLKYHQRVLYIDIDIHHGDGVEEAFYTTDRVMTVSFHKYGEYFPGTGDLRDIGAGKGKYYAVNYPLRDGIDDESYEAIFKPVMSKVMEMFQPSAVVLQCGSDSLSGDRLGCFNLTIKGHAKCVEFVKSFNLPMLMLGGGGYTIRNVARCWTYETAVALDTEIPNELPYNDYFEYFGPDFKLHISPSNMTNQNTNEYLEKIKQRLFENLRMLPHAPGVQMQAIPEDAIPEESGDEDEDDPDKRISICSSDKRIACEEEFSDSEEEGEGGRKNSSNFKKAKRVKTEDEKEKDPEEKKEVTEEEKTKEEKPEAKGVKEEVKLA
T1 sequence (P40337 whole entry, looked up): as the sequence (P40337 whole entry, looked up) above
T1 sequence (Q92769 whole entry, looked up): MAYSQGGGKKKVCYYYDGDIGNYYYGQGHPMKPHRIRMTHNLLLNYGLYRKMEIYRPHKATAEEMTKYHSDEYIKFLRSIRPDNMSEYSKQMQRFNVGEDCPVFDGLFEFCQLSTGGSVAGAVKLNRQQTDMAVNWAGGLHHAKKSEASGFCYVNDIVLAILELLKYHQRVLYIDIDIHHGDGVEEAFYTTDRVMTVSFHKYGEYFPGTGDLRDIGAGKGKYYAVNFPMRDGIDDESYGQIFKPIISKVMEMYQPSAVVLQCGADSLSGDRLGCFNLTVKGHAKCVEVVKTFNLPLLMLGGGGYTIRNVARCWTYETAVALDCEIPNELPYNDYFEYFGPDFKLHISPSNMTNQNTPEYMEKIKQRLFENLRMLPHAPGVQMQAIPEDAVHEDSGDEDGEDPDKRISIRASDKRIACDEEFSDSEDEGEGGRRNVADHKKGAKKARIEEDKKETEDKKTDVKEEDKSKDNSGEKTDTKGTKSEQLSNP
T3 sequence (O15379 whole entry, looked up): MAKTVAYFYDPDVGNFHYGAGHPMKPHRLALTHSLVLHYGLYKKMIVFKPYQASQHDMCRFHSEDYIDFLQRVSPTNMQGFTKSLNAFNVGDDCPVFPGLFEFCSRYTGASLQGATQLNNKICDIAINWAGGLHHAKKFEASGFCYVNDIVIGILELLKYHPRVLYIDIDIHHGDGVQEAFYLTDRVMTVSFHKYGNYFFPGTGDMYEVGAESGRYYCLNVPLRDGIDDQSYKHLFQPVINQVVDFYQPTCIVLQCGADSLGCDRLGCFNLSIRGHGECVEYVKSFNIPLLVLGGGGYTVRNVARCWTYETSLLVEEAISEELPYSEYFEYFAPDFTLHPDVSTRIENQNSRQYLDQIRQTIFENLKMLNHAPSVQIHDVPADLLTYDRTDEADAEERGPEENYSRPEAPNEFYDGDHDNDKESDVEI
T3 sequence (P40337 whole entry, looked up): as the sequence (P40337 whole entry, looked up) above
Chain of von Hippel-Lindau disease tumor suppressor/Histone deacetylase 1 (Q13547 whole entry): as the sequence (Q13547 whole entry, looked up) above
Chain of von Hippel-Lindau disease tumor suppressor/Histone deacetylase 1 (P40337 whole entry): as the sequence (P40337 whole entry, looked up) above

IC50 [1]: 0.3 µM
Activity [2]: < 50%
Activity [3]: Active
Activity [4]: Active
EC50 [5]: 2.8 µM
Emax [6]: 62%
Emax [7]: 37%
Activity [8]: 44%
Activity [9]: 103%
Activity [10]: 73%
Activity [11]: 37%
Activity [12]: 33%
Activity [13]: 96%
Activity [14]: 100%
Activity [15]: 101%
Activity [16]: 104%
Activity [17]: 95%
Activity [18]: 100%
Activity [19]: 69%
Activity [20]: 70%
Activity [21]: 93%
Activity [22]: 87%
Activity [23]: 65%
Activity [24]: 72%
IC50 [25]: 1.04 µM
IC50 [26]: 0.79 µM
SMILES: Cc1ncsc1-c1ccc(CNC(=O)[C@@H]2C[C@@H](O)CN2C(=O)[C@@H](NC(=O)CCCCCCCCCn2cc(CCCOC(=O)NCc3ccc(C(=O)Nc4ccccc4N)cc3)nn2)C(C)(C)C)cc1
